# FID counter: counter-screen for HCV NS3 helicase inhibitors: DNA intercalator displacement | DNA fluorescent intercalator displacement, fluorescence | inhibition, % at 7.9 µM | 290,000 tested, 0.17% active | AID 1845; in the data active means inhibition above about 37%;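 further: 0% = vehicle and 100% = reference compound; higher means more ethidium bromide displaced from hairpin DNA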
# ANO1 block: blocks the mouse calcium-activated chloride channel TMEM16A. AID 588511. normalized B-score (activity score, 25-100; higher = stronger inhibition) at 10 µM. HEK293 TMEM16A/YFP iodide influx fluorescence, ionomycin. Q8BHY3. 310,000 tested, 1.2% active;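 active means ratio plate-corrected score three or more library SD toward inhibition, starting fluorescence score within five deviations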;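 further: score derived from kinetic fluorescence span divided by baseline fluorescence per well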
# TMEM16A act: activates or potentiates the mouse TMEM16A chloride channel. HEK293 TMEM16A/YFP-H148Q/I152L, iodide quench fluorescence; stronger effect = lower value. B-score at 10 µM. 340,000 tested, 0.3% active. AID 623877;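 active means fluorescence-ratio B-score plate-corrected deviation score at least 3 library SD below zero, with starting fluorescence score within 5 deviations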;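 further: channel opened by trigger with iodide after compound preincubation; score built on the fluorescence ratio of max minus min over baseline; more negative score means more quench and so TMEM16A activation or potentiation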
# UBC13 inh: blocks human UBC13 polyubiquitin chain formation. P61088. TR-FRET. inhibition, % at 20 µM. 330,000 tested, 0.47% active; in the data active means inhibition above about 45%, passing the limit was not always enough
# Apaf1 inhib: human Apaf-1 inhibition; O14727; reconstituted apoptosome caspase-3 activity, DEVD-Rh110 fluorescence; inhibition, % at 20 µM; 330,000 tested, 0.71% active; active means inhibition of at least 40% at 20 µM;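 further: plate controls were DMSO wells for no effect and DEVD-CHO caspase inhibitor wells for full effect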
#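 Material: reconstituted apoptosome with Apaf-1, cytochrome c, caspase-9, procaspase-3, dATP. Technique: Rh110 fluorescence intensity. Buffer or medium: pH 7.5 Hepes buffer with CHAPS, BSA, DTT. Times: 30 min plus 50 min, RT.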
# TMEM16A reconf: reconfirmed blocker of mouse TMEM16A calcium-activated chloride channel | HEK293 TMEM16A/YFP-H148Q, iodide quench fluorescence; ionomycin added to raise cell calcium | shares compounds with ANO1 block | inhibition, % at 10 µM | AID 652189 | 2,300 tested, 39% active;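 active means mean duplicate percent inhibition, scaled so buffer wells are 0 and the reference blocker 100, over three buffer SD above buffer mean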
# TMEM16A Ca cntr: calcium mobilization counter-screen hit for TMEM16A inhibitor series; calcium response (% of ionomycin), % at 10 µM; AID 652231; 2,300 tested, 2% active; shares compounds with ANO1 block; TMEM16A/YFP HEK293, Fluo4 calcium mobilization;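 active means duplicate-averaged calcium signal over 20% of the ionomycin maximum, relative to buffer baseline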;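 further: each well's signal is peak minus trough fluorescence divided by its pre-addition baseline; 0% = buffer wells and 100% = ionomycin wells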
# YFP-HEK293 quench: acts in parental YFP-HEK293 cells lacking TMEM16A, counter-screen; iodide YFP quench, ionomycin; shares compounds with ANO1 block; 2,300 tested, under 10 active; YFP ratio F(max-min)/F0 at 10 µM;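 active means yellow fluorescent protein signal ratio exceeding the buffer control mean by over 5 SD of those controls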;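 further: ratio is mean of duplicate wells from kinetic YFP trace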
# ClC-1 rat inh: blocks the rat ClC-1 voltage-dependent chloride channel; shares compounds with ANO1 block; CHO ClC-1-YFP, iodide influx fluorescence quench; iodide control reads 0, buffer control 100; ratio percent, % at 10 µM; 2,300 tested, under 10 active; AID 652236;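 active means duplicate-mean ratio percent above the mean of iodide-only control wells, which defines zero, plus 5 of their SD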;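 further: higher percent means stronger block of ClC-1 iodide influx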
# Target sequence (P35524 whole entry, looked up): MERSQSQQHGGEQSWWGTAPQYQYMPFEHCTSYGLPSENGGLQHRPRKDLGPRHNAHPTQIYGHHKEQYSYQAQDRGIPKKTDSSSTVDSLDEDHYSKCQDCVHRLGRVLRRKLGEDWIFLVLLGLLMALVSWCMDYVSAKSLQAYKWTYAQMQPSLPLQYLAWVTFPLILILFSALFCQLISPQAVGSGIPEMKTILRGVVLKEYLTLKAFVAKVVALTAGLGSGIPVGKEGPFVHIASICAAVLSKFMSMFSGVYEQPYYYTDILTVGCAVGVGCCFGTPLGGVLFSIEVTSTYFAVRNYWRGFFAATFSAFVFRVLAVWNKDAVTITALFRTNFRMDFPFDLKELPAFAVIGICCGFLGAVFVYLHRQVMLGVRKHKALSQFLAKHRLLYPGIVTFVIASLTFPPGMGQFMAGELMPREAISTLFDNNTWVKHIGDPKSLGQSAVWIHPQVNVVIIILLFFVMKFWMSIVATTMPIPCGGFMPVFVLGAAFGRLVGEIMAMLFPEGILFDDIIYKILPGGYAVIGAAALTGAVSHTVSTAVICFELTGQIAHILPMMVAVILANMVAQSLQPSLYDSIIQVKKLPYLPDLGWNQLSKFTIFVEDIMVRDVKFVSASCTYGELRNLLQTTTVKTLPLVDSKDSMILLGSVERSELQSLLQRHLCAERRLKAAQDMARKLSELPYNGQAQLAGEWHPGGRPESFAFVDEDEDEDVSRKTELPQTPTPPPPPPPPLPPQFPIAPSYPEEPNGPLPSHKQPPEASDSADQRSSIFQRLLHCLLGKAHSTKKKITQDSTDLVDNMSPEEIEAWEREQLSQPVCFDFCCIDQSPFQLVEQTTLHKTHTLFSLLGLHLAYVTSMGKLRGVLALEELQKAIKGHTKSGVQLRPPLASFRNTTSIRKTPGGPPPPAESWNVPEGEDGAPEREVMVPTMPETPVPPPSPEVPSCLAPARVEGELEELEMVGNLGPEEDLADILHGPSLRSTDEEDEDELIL
# Numbers without * were called inactive; i = inactive; · = no result given. A selection: hits, their analogues and other compounds. The true share with any hit is near 2.4%.
SMILES,FID counter,ANO1 block,TMEM16A act,UBC13 inh,Apaf1 inhib,TMEM16A reconf,TMEM16A Ca cntr,YFP-HEK293 quench,ClC-1 rat inh
OCCn1nc(-c2ccccc2)cc1-c1ccccc1,-18,i,i,1,-7,·,·,·,·
CC(=O)Nc1ccc(S(=O)(=O)Nc2cccc(-c3nc4ccccc4o3)c2)cc1,-11,100*,i,19,11,i,i,-0.96,-11
CC(Sc1nc(NCc2ccccc2)nc(N(C)C)n1)C(=O)Nc1ccccc1 (stereo not drawn),-22,100*,i,5,3,i,i,-1.4,-12
Cc1ccc(OCc2ccc(C(=O)N3CCCC3)o2)cc1C,-33,25*,i,0,14,i,i,-1.2,-14
CCOP(=O)(c1c(F)c(F)c(F)c(F)c1F)C(O)c1ccccc1 (stereo not drawn),-1,25*,i,-4,-5,31%*,i,-0.98,-10
O=C(NCc1ccccc1F)C1CCCN(S(=O)(=O)N2CCOCC2)C1 (stereo not drawn),-9,i,i,-6,-1,·,·,·,·
NC(=O)/C(=N\OC(=O)c1ccco1)c1nc(-c2ccc(Br)cc2)cs1,0,i,i,-21,16,·,·,·,·
CCCCNC(=O)c1sc(=S)n2c1[nH]c(=O)c1ccccc12,-8,100*,i,-15,3,56%*,i,-0.93,-25
CC(=O)c1ccc(NC(=S)NC(C)CCc2ccccc2)cc1 (stereo not drawn),-12,25*,i,20,5,i,i,-1.1,-1
O=C(N=Nc1c(O)n(Cc2ccccc2)c2ccccc12)c1ccc(O)cc1,-1,i,i,-8,13,·,·,·,·
CCc1nc(SCc2nnc(-c3ccc(C)cc3)o2)c2c(C)c(C)sc2n1,-3,i,·,1,14,i,i,-1.2,-8
CCCC1CC(C)(c2csc(Nc3ccc(OCC)cc3)n2)OC1=O (stereo not drawn),-13,100*,i,2,3,31%*,i,-0.95,-20
CCCCc1c(O)nc(SCC(=O)N2CCCCC2)[nH]c1=O,0,i,i,3,-1,·,·,·,·
COc1cc2c(cc1OC)CN(CC(=O)Nc1cccc([N+](=O)[O-])c1)CC2,3,i,i,1,32,·,·,·,·
S=C(NCCSCc1ccc(Cl)cc1Cl)Nc1ccccc1,-11,100*,i,8,28,23%*,i,-0.96,-19
CC(C)=CCC[C@](C)(O[C@@H]1O[C@H](CO[C@@H]2O[C@H](CO)[C@@H](O)[C@H](O)[C@H]2O)[C@@H](O)[C@H](O)[C@H]1O)C1CC[C@]2(C)C1C(=O)CC1[C@@]3(C)CC[C@H](O[C@H]4O[C@@H](CO)[C@H](O)[C@@H](O)[C@@H]4O)C(C)(C)C3CC[C@]12C (stereo partly drawn),·,·,i,5,2,·,·,·,·
O=C(NCC1CCCO1)C1CCN(C2CCN(CCCC3CCCC3)CC2)CC1 (stereo not drawn),18,i,i,10,-7,·,·,·,·
CCCCCCCCCc1nc2sc3c(c2c(=O)n1NC(=O)c1ccccc1[N+](=O)[O-])CC(C)(C)OC3,-13,25*,i,-10,6,i,i,-1.2,-8
COc1ccc(Cl)cc1NC(=O)CN1CCN(Cc2ccccc2)CC1,-4,i,i,13,1,·,·,·,·
CC(=O)Oc1ccc(C(=O)Nc2nnc(C)s2)cc1,-4,i,i,4,-17,i,i,-0.97,-13
CSc1ccccc1C(=O)Nc1ccccc1C,-1,i,i,-1,1,·,·,·,·
COc1cc(CNC2CCCCCCC2)c(Br)cc1OCCO,-1,i,i,8,-1,·,·,·,·
C1CCC(NC2=NCCC2)CC1,0,100*,i,-3,1,i,i,-1.1,-4
O=C(Cc1ccc(Cl)cc1)Nc1ccncc1,15,25*,i,14,-20,i,i,-0.84,-14
COc1cc(NC(=S)N2CCN(c3ccccn3)CC2)c(OC)cc1Cl,-10,i,i,-5,15,·,·,·,·

# Source: PubChem
